# Laboratory results published in ChEMBL document CHEMBL4689842, “EUbOPEN Chemogenomics Library wave 1” (2021).
# Tested on: HEK-293T
# Assay: Multiplex assay against HEK293T;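 as to Population Tubulin-Different-Phenotype (%): share of the cells with healthy nuclei that show this phenotype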
# Format: toxicity, cell-based
# Details: human
# Summary of the method: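 Cells were classed with CellPathfinder machine-learning gating, first as Hoechst high-intensity objects or normal cells, then (normal cells) as healthy, pyknosed or fragmented nuclei, and finally (pyknosed cells) as mitotic or apoptotic. Staining of live cells at seeding used Hoechst33342, BioTracker Green Microtubule Cytoskeleton Dye, MitoTracker Red and Annexin V Alexa Fluor 680, with imaging on a CQ1 microscope at 37°C and 5% CO2 after compound addition. Tubulin, mitochondrial-mass and membrane-permeability phenotypes are per cents of healthy-nucleus cells.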
# [1] = 12 h, 1 µM, compound concentration 1 uM, replicate 1
# [2] = 12 h, 1 µM, compound concentration 1 uM, replicate 2
# [3] = 12 h, 10 µM, compound concentration 10 uM, replicate 1
# [4] = 12 h, 10 µM, compound concentration 10 uM, replicate 2
# [5] = 24 h, 1 µM, compound concentration 1 uM, replicate 1
# [6] = 24 h, 1 µM, compound concentration 1 uM, replicate 2
# [7] = 24 h, 10 µM, compound concentration 10 uM, replicate 1
# [8] = 24 h, 10 µM, compound concentration 10 uM, replicate 2
# [9] = 48 h, 1 µM, compound concentration 1 uM, replicate 1
# [10] = 48 h, 1 µM, compound concentration 1 uM, replicate 2
# [11] = 48 h, 10 µM, compound concentration 10 uM, replicate 1
# [12] = 48 h, 10 µM, compound concentration 10 uM, replicate 2
compound,measurement,setting,value
CN1CCN(Cc2ccc(Nc3ncc(Cl)c(Nc4ccccc4S(=O)(=O)N(C)C)n3)cc2)CC1 [DUBERMATINIB],Population Apoptotic (%),[1],48%
same,Population Fragmented Nuclei (%),[1],14%
same,Population Healthy Nuclei (%),[1],42%
same,Population Hoechst High Intensity Objects (%),[1],12%
same,Population Membrane Permeable-Phenotype (%),[1],0%
same,Population Mitochondria Different-Phenotype (%),[1],72%
same,Population Mitotic Cells (%),[1],51%
same,Population Normal (%),[1],87%
same,Population Pyknosed Nuclei (%),[1],42%
same,Population Tubulin-Different-Phenotype (%),[1],35%
same,Total Cell Count,[1],297
same,Population Apoptotic (%),[2],13%
same,Population Fragmented Nuclei (%),[2],8%
same,Population Healthy Nuclei (%),[2],55%
same,Population Hoechst High Intensity Objects (%),[2],2%
same,Population Membrane Permeable-Phenotype (%),[2],5%
same,Population Mitochondria Different-Phenotype (%),[2],14%
same,Population Mitotic Cells (%),[2],86%
same,Population Normal (%),[2],97%
same,Population Pyknosed Nuclei (%),[2],35%
same,Population Tubulin-Different-Phenotype (%),[2],14%
same,Total Cell Count,[2],174
same,Population Apoptotic (%),[3],62%
same,Population Fragmented Nuclei (%),[3],11%
same,Population Healthy Nuclei (%),[3],40%
same,Population Hoechst High Intensity Objects (%),[3],18%
same,Population Membrane Permeable-Phenotype (%),[3],1%
same,Population Mitochondria Different-Phenotype (%),[3],96%
same,Population Mitotic Cells (%),[3],38%
same,Population Normal (%),[3],81%
same,Population Pyknosed Nuclei (%),[3],47%
same,Population Tubulin-Different-Phenotype (%),[3],88%
same,Total Cell Count,[3],258
same,Population Apoptotic (%),[4],16%
same,Population Fragmented Nuclei (%),[4],14%
same,Population Healthy Nuclei (%),[4],59%
same,Population Hoechst High Intensity Objects (%),[4],4%
same,Population Membrane Permeable-Phenotype (%),[4],2%
same,Population Mitochondria Different-Phenotype (%),[4],32%
same,Population Mitotic Cells (%),[4],83%
same,Population Normal (%),[4],95%
same,Population Pyknosed Nuclei (%),[4],26%
same,Population Tubulin-Different-Phenotype (%),[4],33%
same,Total Cell Count,[4],214
same,Population Apoptotic (%),[5],53%
same,Population Fragmented Nuclei (%),[5],15%
same,Population Healthy Nuclei (%),[5],45%
same,Population Hoechst High Intensity Objects (%),[5],10%
same,Population Membrane Permeable-Phenotype (%),[5],0%
same,Population Mitochondria Different-Phenotype (%),[5],59%
same,Population Mitotic Cells (%),[5],46%
same,Population Normal (%),[5],89%
same,Population Pyknosed Nuclei (%),[5],39%
same,Population Tubulin-Different-Phenotype (%),[5],31%
same,Total Cell Count,[5],290
same,Population Apoptotic (%),[6],27%
same,Population Fragmented Nuclei (%),[6],19%
same,Population Healthy Nuclei (%),[6],69%
same,Population Hoechst High Intensity Objects (%),[6],3%
same,Population Membrane Permeable-Phenotype (%),[6],16%
same,Population Mitochondria Different-Phenotype (%),[6],5%
same,Population Mitotic Cells (%),[6],72%
same,Population Normal (%),[6],96%
same,Population Pyknosed Nuclei (%),[6],11%
same,Population Tubulin-Different-Phenotype (%),[6],17%
same,Total Cell Count,[6],206
same,Population Apoptotic (%),[7],69%
same,Population Fragmented Nuclei (%),[7],15%
same,Population Healthy Nuclei (%),[7],33%
same,Population Hoechst High Intensity Objects (%),[7],18%
same,Population Mitochondria Different-Phenotype (%),[7],88%
same,Population Mitotic Cells (%),[7],30%
same,Population Normal (%),[7],81%
same,Population Pyknosed Nuclei (%),[7],50%
same,Population Tubulin-Different-Phenotype (%),[7],80%
same,Total Cell Count,[7],270
same,Population Apoptotic (%),[8],28%
same,Population Fragmented Nuclei (%),[8],19%
same,Population Healthy Nuclei (%),[8],42%
same,Population Hoechst High Intensity Objects (%),[8],6%
same,Population Membrane Permeable-Phenotype (%),[8],1%
same,Population Mitochondria Different-Phenotype (%),[8],21%
same,Population Mitotic Cells (%),[8],71%
same,Population Normal (%),[8],93%
same,Population Pyknosed Nuclei (%),[8],38%
same,Population Tubulin-Different-Phenotype (%),[8],25%
same,Total Cell Count,[8],222
same,Population Apoptotic (%),[9],60%
same,Population Fragmented Nuclei (%),[9],26%
same,Population Healthy Nuclei (%),[9],51%
same,Population Hoechst High Intensity Objects (%),[9],10%
same,Population Membrane Permeable-Phenotype (%),[9],4%
same,Population Mitochondria Different-Phenotype (%),[9],26%
same,Population Mitotic Cells (%),[9],39%
same,Population Normal (%),[9],89%
same,Population Pyknosed Nuclei (%),[9],22%
same,Population Tubulin-Different-Phenotype (%),[9],24%
same,Total Cell Count,[9],316
same,Population Apoptotic (%),[10],38%
same,Population Fragmented Nuclei (%),[10],21%
same,Population Healthy Nuclei (%),[10],73%
same,Population Hoechst High Intensity Objects (%),[10],6%
same,Population Membrane Permeable-Phenotype (%),[10],20%
same,Population Mitochondria Different-Phenotype (%),[10],1%
same,Population Mitotic Cells (%),[10],61%
same,Population Normal (%),[10],93%
same,Population Pyknosed Nuclei (%),[10],5%
same,Population Tubulin-Different-Phenotype (%),[10],17%
same,Total Cell Count,[10],259
same,Population Apoptotic (%),[11],65%
same,Population Healthy Nuclei (%),[11],24%
same,Population Hoechst High Intensity Objects (%),[11],15%
same,Population Membrane Permeable-Phenotype (%),[11],0%
same,Population Mitochondria Different-Phenotype (%),[11],83%
same,Population Mitotic Cells (%),[11],34%
same,Population Normal (%),[11],84%
same,Population Pyknosed Nuclei (%),[11],58%
same,Population Tubulin-Different-Phenotype (%),[11],70%
same,Total Cell Count,[11],267
same,Population Apoptotic (%),[12],29%
same,Population Fragmented Nuclei (%),[12],17%
same,Population Healthy Nuclei (%),[12],36%
same,Population Hoechst High Intensity Objects (%),[12],6%
same,Population Membrane Permeable-Phenotype (%),[12],2%
same,Population Mitochondria Different-Phenotype (%),[12],32%
same,Population Mitotic Cells (%),[12],70%
same,Population Normal (%),[12],93%
same,Population Pyknosed Nuclei (%),[12],46%
same,Population Tubulin-Different-Phenotype (%),[12],35%
same,Total Cell Count,[12],210
